# Test results: ChEMBL document CHEMBL1140439, “Pharmacophore modeling, docking, and principal component analysis based clustering: combined computer-assisted approaches to identify new inhibitors of the human rhinovirus coat protein” (J Med Chem, 2005)
# Experiments:
# [1] = Percent toxicity at 10 ug/mL on OH-I cells; type: functional, Homo sapiens
# Summary of the method: (§1)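 Static toxicity test on uninfected OH-I monolayers at or near 100% confluency, in 2% McCoy's with 0.25% DMSO. Compound given at the three highest concentrations (100, 32, 10 ug/mL). Monolayer reduction was scored against cell control; 50% or greater reduction counted as cytotoxic.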
# [2] = Effective concentration dissolved in DMSO against HRV serotype 39 in OH-I cells by multiple-cycle CPE inhibition assay; microscopic; type: functional, cell-based, Homo sapiens
# Summary of the method: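 Multiple-cycle CPE inhibition assay, HRV serotype 39 (ATCC), 85% confluent OH-I monolayers in 2% McCoy's, 0.25% DMSO final. Triplicate wells received compound then three serial log virus dilutions. EC50 taken as the concentration giving 50% CPE inhibition.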
# WI-38 [3] = test: Effective concentration dissolved in DMSO against HRV serotype 39 in WI-38 cells by multiple-cycle CPE inhibition assay; microscopic; type: functional, cell-based; conditions: Homo sapiens
# Summary of the method: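 Multiple-cycle CPE assay with HRV serotype 39 on 100% confluent WI-38 fibroblasts in 5% EMEM, 0.5% DMSO final. Triplicate monolayers received compound at 32, 10, 3.2, 1.0, 0.1 ug/mL plus three serial log virus dilutions. Read only microscopically (staining too weak) after virus controls reached 80–100% CPE at 32–320 TCID50. EC50 is the concentration giving 50% CPE inhibition.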
# [4] = Effective concentration dissolved in DMSO against HRV serotype 39 in OH-I cells by multiple-cycle CPE inhibition assay; spectrophotometric; type: functional, cell-based, Homo sapiens
# Summary of the method: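 HRV serotype 39 CPE inhibition assay in triplicate 85% confluent OH-I monolayers, 2% McCoy's, 0.25% DMSO final, compound at 100–0.1 ug/mL. Once virus controls reached 80–100% CPE (32–320 TCID50), cells were stained with 0.4% crystal violet for 20–30 min at room temperature, destained with 30% methanol/10% acetic acid, and OD read at 550 nm. EC50 is the concentration giving a 50% OD increase versus virus control, from Chou–Chou dose-effect analysis.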
# [5] = Percent toxicity at 100 ug/mL on OH-I cells; range 50-100 %; type: functional, Homo sapiens; summary of the method: as §1
# [6] = Percent toxicity at 32 ug/mL on OH-I cells; range 50-100 %; type: functional, Homo sapiens; summary of the method: as §1
# [7] = Percent toxicity at 10 ug/mL on OH-I cells; range 50-100 %; type: functional, Homo sapiens; summary of the method: as §1
# WI-38 [8] = test: Percent toxicity at 32 ug/mL on WI-38 cells; type: functional, Homo sapiens
# Summary of the method: (§2)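 Static toxicity test on uninfected WI-38 monolayers at or near 100% confluency, in 5% EMEM with 0.5% DMSO. Compound given at the three highest concentrations (32, 10, 3.2 ug/mL). Monolayer reduction was scored against cell control; 50% or greater reduction counted as cytotoxic.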
# WI-38 [9] = test: Percent toxicity at 10 ug/mL on WI-38 cells; type: functional, Homo sapiens; summary of the method: as §2
# WI-38 [10] = test: Cytostatic concentration against WI-38 cells; type: functional, Homo sapiens
EC50 [2],EC50 [4],Structure (SMILES),Toxicity [1],EC50 (WI-38 [3]),Toxicity [5],Toxicity [6],Toxicity [7],Toxicity (WI-38 [8]),Toxicity (WI-38 [9]),Cytostatic concentration (WI-38 [10])
15 µM,17 µM,CC1(C)CCc2cc(CN3CCN(c4ccc(C(F)(F)F)cn4)CC3)ccc2O1,30%,165 µM,100%,100%,–,–,–,–
121 µM,4.9 µM,COc1cc2c(cc1OC)C(C)N(C(=O)Nc1ccc(OC(F)(F)F)cc1)CC2 (stereo not drawn),–,< 78 µM,100%,100%,100%,–,–,–
7.3 µM,4.3 µM,Cc1csc2c(N3CCN(C(=O)Nc4ccc(OC(F)(F)F)cc4)CC3)ncnc12,–,48 µM,100%,100%,100%,–,–,–
35.7 µM,32.1 µM,CC1(C)CCc2cc(CN3CCN(c4ncc(C(F)(F)F)cc4Cl)CC3)ccc2O1,30%,< 72.7 µM,100%,100%,–,–,–,–
247 µM,246 µM,O=C(Nc1ccc(SC(F)(F)F)cc1)Nc1ccc(-n2ccc(C(F)(F)F)n2)cc1,–,11.2 µM,100%,100%,100%,<=50%,<=50%,–
142 µM,88.4 µM,COC(=O)c1ccc(CSc2nnc(-c3ccc4ncccc4c3)n2C)cc1,–,< 82 µM,30%,–,–,–,–,–
–,–,Cc1cc(CCCOc2c(C)cc(-c3noc(C(F)(F)F)n3)cc2C)on1 [PLECONARIL],–,–,–,–,–,–,–,30 µg/mL
–,–,CCOC(=O)/C=C/[C@H](C[C@@H]1CCNC1=O)NC(=O)[C@@H](CC(=O)[C@@H](NC(=O)c1cc(C)on1)C(C)C)Cc1ccc(F)cc1 [RUPINTRIVIR],–,–,–,–,–,–,–,>100 µg/mL
